Assay results taken from ChEMBL document CHEMBL3352255, “Tailor-made fluorescent trilobolide to study its biological relevance” (J Med Chem, 2014).
Values belong to the molecule of their own block, whether it stands above or below them. The source made the active and inactive calls. No cut-off for these calls is given here.

Tests used:
[1] = Cellular uptake in mitochondria of human PC3 cells at 1 uM after 10 to 40 mins by fluorescence microscopy; assay type: ADME; conditions: pc-3, 1 µM
Summary of the method: (§1)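 Live cells were treated with 1 μM Bodipy conjugates for at least 40 min and then co-stained with MitoTracker Red FM (100 nM, 10 min). Imaging by fluorescence microscopy assessed colocalisation with the green signal and the state of the mitochondrial network.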

[2] = tested on: PC-3; experiment: Induction of mitochondria fragmentation in human PC3 cells at 1 uM after 10 to 40 mins by fluorescence microscopy; assay type: functional, cell-based; summary of the method: as §1
[3] = tested on: LNCaP; experiment: Cytotoxicity against human LNCAP cells after 24 hrs by WST-1 assay; assay type: functional, cell-based
Summary of the method: (§2)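 Dark cytotoxicity (no light exposure) by WST-1 tetrazolium-to-formazan conversion reflecting metabolic activity; compounds tested at concentrations up to 50 μM for 24, 48 or 72 h; IC50 taken as concentration giving 50% inhibition of cell viability.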

[4] = tested on: LNCaP; experiment: Cytotoxicity against human LNCAP cells after 48 hrs by WST-1 assay; assay type: functional, cell-based; summary of the method: as §2
[5] = Cytotoxicity against human PC3 cells after 72 hrs by WST-1 assay; assay type: functional, cell-based; conditions: PC-3, 72 h; summary of the method: as §2
[6] = tested on: C2C12; experiment: Cytotoxicity against mouse C2C12 cells after 24 hrs by WST-1 assay; assay type: functional, cell-based; conditions: C2C12, 24 h; summary of the method: as §2
[7] = tested on: C2C12; experiment: Cytotoxicity against mouse C2C12 cells after 72 hrs by WST-1 assay; assay type: functional, cell-based; conditions: C2C12, 72 h; summary of the method: as §2
[8] = tested on: U2OS; experiment: Cytotoxicity against human U2OS cells after 24 hrs by WST-1 assay; assay type: functional, cell-based; summary of the method: as §2
[9] = tested on: MCF7; experiment: Cytotoxicity against human MCF7 cells after 24 hrs by WST-1 assay; assay type: functional, cell-based; conditions: MCF7, 24 h; summary of the method: as §2
[10] = tested on: MCF7; experiment: Cytotoxicity against human MCF7 cells after 48 hrs by WST-1 assay; assay type: functional, cell-based; conditions: MCF7, 48 h; summary of the method: as §2
[11] = tested on: MCF7; experiment: Cytotoxicity against human MCF7 cells after 72 hrs by WST-1 assay; assay type: functional, cell-based; conditions: MCF7, 72 h; summary of the method: as §2
[12] = Cytotoxicity against human MIAPaCa2 cells after 24 hrs by WST-1 assay; assay type: functional, cell-based; conditions: MIA PaCa-2, 24 h; summary of the method: as §2
[13] = Cytotoxicity against human MIAPaCa2 cells after 48 hrs by WST-1 assay; assay type: functional, cell-based; conditions: MIA PaCa-2, 48 h; summary of the method: as §2
[14] = Cytotoxicity against human MIAPaCa2 cells after 72 hrs by WST-1 assay; assay type: functional, cell-based; conditions: MIA PaCa-2, 72 h; summary of the method: as §2
[15] = tested on: HT-29; experiment: Cytotoxicity against human HT-29 cells after 24 hrs by WST-1 assay; assay type: functional, cell-based; conditions: HT-29, 24 h; summary of the method: as §2
[16] = tested on: HT-29; experiment: Cytotoxicity against human HT-29 cells after 48 hrs by WST-1 assay; assay type: functional, cell-based; conditions: HT-29, 48 h; summary of the method: as §2
[17] = tested on: HT-29; experiment: Cytotoxicity against human HT-29 cells after 72 hrs by WST-1 assay; assay type: functional, cell-based; conditions: HT-29, 72 h; summary of the method: as §2
[18] = Cytotoxicity against rat peritoneal cells assessed as reduction in cell viability at 40 uM after 24 hrs by WST-1 assay; assay type: cell-based
[19] = species on record: Rattus norvegicus; experiment: Induction of LPS-induced NO production in rat peritoneal cells at 40 uM after 24 hrs using DAR-2 probe by fluorescence assay; assay type: functional, cell-based
Summary of the method: (§3)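 Rat peritoneal cells were treated with conjugates at 0.01–100.0 μM for 24 h. NO production was compared with untreated cells. LPS (100 pg·mL−1) and trilobolide (0.1 μM) were included as references. Data are mean ± SEM of three independent experiments, n = 6.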

[20] = tested on: PC-3; experiment: Induction of LPS-induced NO production in human PC3 cells at 40 uM after 24 hrs using DAR-2 probe by fluorescence assay; assay type: functional, cell-based
Summary of the method: (§4)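 NO in living cells (PC-3, LNCaP, MCF-7, U-2 OS) was imaged by fluorescence microscopy with the NO-specific red-emitting probe DAR-2 after compound stimulation.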

[21] = tested on: MCF7; experiment: Induction of LPS-induced NO production in human MCF7 cells at 40 uM after 24 hrs using DAR-2 probe by fluorescence assay; assay type: functional, cell-based; summary of the method: as §4
[22] = tested on: U2OS; experiment: Induction of LPS-induced NO production in human U2OS cells at 40 uM after 24 hrs using DAR-2 probe by fluorescence assay; assay type: functional, cell-based; summary of the method: as §4
[23] = species on record: Rattus norvegicus; experiment: Induction of LPS-induced NO production in rat peritoneal cells after 24 hrs using DAR-2 probe by fluorescence assay; assay type: functional, cell-based
[24] = species on record: Rattus norvegicus; experiment: Induction of LPS-induced NO production in rat peritoneal cells at 1 to 10 uM after 24 hrs using DAR-2 probe by fluorescence assay; assay type: functional, cell-based; summary of the method: as §3
[25] = Cellular uptake in human PC3 cells at 1 uM after 20 mins by fluorescence microscopy; assay type: ADME, cell-based; conditions: pc-3, 20 min
Summary of the method: (§5)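 Uptake into living cells was followed by fluorescence microscopy at 10, 20 and 40 min and at 1, 3, 5 and 24 h. Green-emitting Bodipy conjugates were given at 1 μM. A Bodipy dye-only stain served as control for dye-driven localisation.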

[26] = tested on: U2OS; experiment: Cellular uptake in human U2OS cells at 1 uM after 20 mins by fluorescence microscopy; assay type: ADME, cell-based; summary of the method: as §5
[27] = tested on: LNCaP; experiment: Cellular uptake in human LNCAP cells at 1 uM after 20 mins by fluorescence microscopy; assay type: ADME, cell-based; summary of the method: as §5
[28] = tested on: MCF7; experiment: Cellular uptake in human MCF7 cells at 1 uM after 20 mins by fluorescence microscopy; assay type: ADME, cell-based; conditions: mcf7, 20 min; summary of the method: as §5
[29] = tested on: HeLa; experiment: Cellular uptake in human HeLa cells at 1 uM after 20 mins by fluorescence microscopy; assay type: ADME, cell-based; summary of the method: as §5
[30] = tested on: A549; experiment: Cellular uptake in human A549 cells at 1 uM after 20 mins by fluorescence microscopy; assay type: ADME, cell-based; conditions: a549, 20 min; summary of the method: as §5
[31] = tested on: C2C12; experiment: Cellular uptake in mouse C2C12 cells at 1 uM after 20 mins by fluorescence microscopy; assay type: ADME, cell-based; conditions: c2c12, 20 min; summary of the method: as §5
[32] = tested on: U2OS; experiment: Cellular uptake in human U2OS cells at 1 uM after 40 mins to 24 hrs by fluorescence microscopy; assay type: ADME, cell-based; summary of the method: as §5
[33] = Cellular uptake in human PC3 cells at 1 uM after 40 mins to 24 hrs by fluorescence microscopy; assay type: ADME, cell-based; conditions: pc-3, 1 µM; summary of the method: as §5
[34] = Cellular uptake in human MIAPaCa2 cells at 1 uM after 40 mins to 24 hrs by fluorescence microscopy; assay type: ADME, cell-based; conditions: mia paca-2, 1 µM; summary of the method: as §5
[35] = tested on: U2OS; experiment: Cellular uptake in human U2OS cells at 1 uM after 45 to 60 mins by fluorescence microscopy; assay type: ADME, cell-based; summary of the method: as §5
[36] = Cellular uptake in Endoplasmic reticulum of human U2OS cells at 1 uM after 1 hr by fluorescence microscopy; assay type: ADME, cell-based
Summary of the method: (§6)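 Live-cell fluorescence microscopy of cells exposed to Bodipy-labelled conjugates at 1 μM for 1 h. ER was co-stained with ER-Tracker Blue-White DPX (100 nM, 20 min) to check colocalisation. A Bodipy dye-only stain served as control.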

[37] = Cellular uptake in Endoplasmic reticulum of human PC3 cells at 1 uM after 1 hr by fluorescence microscopy; assay type: ADME, cell-based; conditions: pc-3, 1 h; summary of the method: as §6
[38] = Cellular uptake in Endoplasmic reticulum of human LNCAP cells at 1 uM after 1 hr by fluorescence microscopy; assay type: ADME, cell-based; summary of the method: as §6
[39] = Cellular uptake in Endoplasmic reticulum of human HeLa cells at 1 uM after 1 hr by fluorescence microscopy; assay type: ADME, cell-based; summary of the method: as §6
[40] = tested on: U2OS; experiment: Induction of ER stress in Endoplasmic reticulum of human U2OS cells assessed as small vesicle formation from ER network at 1 uM after 3 to 5 hrs by fluorescence microscopy; assay type: functional, cell-based
Summary of the method: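 U-2 OS live cells were incubated with conjugates at 1 μM for 1, 3 and 5 h. Fluorescence microscopy was used to score small vesicles or pouches budding from the ER network.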

[41] = Cellular uptake in mitochondria of human U2OS cells at 1 uM after 10 to 40 mins by fluorescence microscopy; assay type: ADME; summary of the method: as §1

Drug uptake [1]: Not Active | Drug uptake [25]: Active | Drug uptake [26]: Active | Drug uptake [27]: Active | Drug uptake [28]: Active | Drug uptake [29]: Active | Drug uptake [30]: Active | Drug uptake [31]: Active | Drug uptake [32]: Not Active | Drug uptake [33]: Active | Drug uptake [34]: Active | Drug uptake [35]: Not Active | Drug uptake [36]: Active | Drug uptake [37]: Active | Drug uptake [38]: Active | Drug uptake [39]: Active | Drug uptake [41]: Not Active
SMILES: C/C=C(/C)C(=O)O[C@@H]1C[C@H]2C(=C1C)[C@@H]1OC(=O)[C@@](C)(O)[C@@]1(O)[C@@H](OC(=O)CCOCCOCCOCCOCCn1cc(COc3ccc(C4=C5C=CC=[N+]5[B-](F)(F)n5cccc54)cc3)nn1)C[C@]2(C)OC(C)=O
Activity [2]: Active | IC50 [3]: 7.4 µM | IC50 [4]: 0.4 µM | IC50 [5]: 4.1 µM | IC50 [6]: 8 µM | IC50 [7]: 14.3 µM | IC50 [8]: > 50 µM | IC50 [9]: 7.4 µM | IC50 [10]: 6.3 µM | IC50 [11]: 6 µM | IC50 [12]: > 50 µM | IC50 [13]: 9.9 µM | IC50 [14]: 6.5 µM | IC50 [15]: > 50 µM | IC50 [16]: 14.2 µM | IC50 [17]: > 50 µM | Activity [18]: Non-toxic | Activity [19]: Active | Activity [20]: Active | Activity [21]: Active | Activity [22]: Active | Activity [23]: Dose-dependent effect | Activity [24]: Active | Activity [40]: Active

SMILES: C/C=C(/C)C(=O)O[C@@H]1C[C@H]2C(=C1C)[C@@H]1OC(=O)[C@@](C)(O)[C@@]1(O)[C@@H](OC(=O)CCCCn1cc(COc3ccc(C4=C5C=CC=[N+]5[B-](F)(F)n5cccc54)cc3)nn1)C[C@]2(C)OC(C)=O
Drug uptake [1]: Not Active | Activity [2]: Active | IC50 [3]: 12.7 µM | IC50 [4]: 9.7 µM | IC50 [5]: 3.8 µM | IC50 [6]: > 50 µM | IC50 [7]: 15.1 µM | IC50 [8]: 25.6 µM | IC50 [9]: > 50 µM | IC50 [10]: 12.8 µM | IC50 [11]: 10.8 µM | IC50 [12]: > 50 µM | IC50 [13]: 43.5 µM | IC50 [14]: 38.3 µM | IC50 [15]: > 50 µM | IC50 [16]: > 50 µM | IC50 [17]: > 50 µM | Activity [18]: 20% | Activity [19]: Active | Activity [20]: Active | Activity [21]: Active | Activity [22]: Active | Activity [23]: Dose-dependent effect | Activity [24]: Active | Drug uptake [25]: Active | Drug uptake [26]: Active | Drug uptake [27]: Active | Drug uptake [28]: Active | Drug uptake [29]: Active | Drug uptake [30]: Active | Drug uptake [31]: Active | Drug uptake [32]: Not Active | Drug uptake [33]: Active | Drug uptake [34]: Active | Drug uptake [35]: Not Active | Drug uptake [36]: Active | Drug uptake [37]: Active | Drug uptake [38]: Active | Drug uptake [39]: Active | Activity [40]: Active | Drug uptake [41]: Not Active
